# Assays:
# MT4 [1] = assay: Effective concentration to achieve 50% protection of MT-4 cells against the cytopathic effect of HIV-2; format: functional, cell-based
# MT4 [2] = assay: Effective concentration to achieve 50% protection of MT-4 cells against the cytopathic effect of HIV-1; format: functional, cell-based
# HuT78 [3] = assay: Giant-cell formation between persistently HIV-2 infected HUT-78 cells and uninfected MOLT-4 cells; format: functional, cell-based
# Procedure, shortened: (§1)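 MOLT-4 cells were co-cultured with an equal number of HUT-78 cells persistently infected with HIV-1 IIIB or HIV-2 ROD, with varying compound concentrations. Syncytia were counted by flow cytofluorography after 24 h. EC50 is the concentration giving 50% protection against giant-cell formation.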
# MT4 [4] = assay: Selectivity index for CC50 (cytotoxic concentration based on reduction of viability of mock-infected MT-4 cells) to that of EC50 against HIV-2; format: functional
# Procedure, shortened: (§2)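 MT-4 cells at 3 × 10^5 cells/mL were infected with HIV-1 IIIB or HIV-2 ROD at 100 CCID50/mL, or mock-infected, alongside serial compound dilutions. Viability was read by MTT after 5 days at 37 °C. CC50 comes from mock-infected cells and EC50 from protection against cytopathicity. Index = CC50/EC50.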
# [5] = In vitro anticoagulant activity determined by clotting test of activated partial thromboplastin time (APTT) on a pool of human plasma; format: functional
# Procedure, shortened: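 Activated partial thromboplastin time clotting test on pooled human plasma, run on an automatic coagulometer. Activities were calculated according to the European Pharmacopoeia.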
# HuT78 [6] = assay: Giant-cell formation between persistently HIV-1 infected HUT-78 cells and uninfected MOLT-4 cells; format: functional, cell-based; procedure, shortened: as §1
# MT4 [7] = assay: Selectivity index for CC50 (cytotoxic concentration based on the reduction of the viability of mock-infected MT-4 cells) to that of EC50 against HIV-1; format: functional; procedure, shortened: as §2
# [8] = Homo sapiens, MT4, read-out: EC50
# [9] = Homo sapiens, HuT78, read-out: EC50
Structure (SMILES),EC50 (MT4 [1]; [8]) [µg/mL],EC50 (MT4 [2]; [8]) [µg/mL],EC50 (HuT78 [3]; [9]) [µg/mL],Selectivity index (MT4 [4]),APTT [5] [IU mg-1],EC50 (HuT78 [6]; [9]) [µg/mL],Selectivity index (MT4 [7]),EC50 (MT4 [1]; mt4) [µg/mL],EC50 (MT4 [2]; mt4) [µg/mL],EC50 (HuT78 [3]; hut78) [µg/mL],EC50 (HuT78 [6]; hut78) [µg/mL]
CCCC(=O)OC/C(=C\C(=O)[O-])OC1OC(COS(=O)(=O)[O-])C(OC2OC(C(=O)[O-])C(OC3OC(COS(=O)(=O)[O-])C(OC4OC(C(=O)[O-])C(OC5OC(COS(=O)(=O)[O-])C(O)C(OC(=O)CCC)C5NC(C)=O)C(OC(=O)CCC)C4OS(=O)(=O)[O-])C(OC(=O)CCC)C3NC(C)=O)C(OC(=O)CCC)C2OS(=O)(=O)[O-])C(OC(=O)CCC)C1NC(C)=O.[Na+].[Na+].[Na+].[Na+].[Na+].[Na+].[Na+].[Na+] (configuration not stated),1.2,0.5,20,>417,6,15,>1000,–,–,–,–
CCCCCCCCOC(=O)/C=C(\CO)OC1OC(COS(=O)(=O)[O-])C(OC2OC(C(=O)OCCCCCCCC)C(OC3OC(COS(=O)(=O)[O-])C(OC4OC(C(=O)OCCCCCCCC)C(OC5OC(COS(=O)(=O)[O-])C(O)C(O)C5NS(=O)(=O)[O-])C(O)C4OS(=O)(=O)[O-])C(O)C3NS(=O)(=O)[O-])C(O)C2OS(=O)(=O)[O-])C(O)C1NS(=O)(=O)[O-].[Na+].[Na+].[Na+].[Na+].[Na+].[Na+].[Na+].[Na+] (stereo in doubt; 7g),–,–,–,>1000,6,–,>833,0.5,0.59,20,4
CCCCOC(=O)/C=C(\CO)OC1OC(COS(=O)(=O)[O-])C(OC2OC(C(=O)OCCCC)C(OC3OC(COS(=O)(=O)[O-])C(OC4OC(C(=O)OCCCC)C(OC5OC(COS(=O)(=O)[O-])C(O)C(O)C5NC(C)=O)C(O)C4OS(=O)(=O)[O-])C(O)C3NC(C)=O)C(O)C2OS(=O)(=O)[O-])C(O)C1NC(C)=O.[Na+].[Na+].[Na+].[Na+].[Na+] (configuration not stated),2.5,6.5,20,>200,1.2,100,>77,–,–,–,–
CCCCOC(=O)/C=C(\COC(=O)CCC)OC1OC(COS(=O)(=O)[O-])C(OC2OC(C(=O)OCCCC)C(OC3OC(COS(=O)(=O)[O-])C(OC4OC(C(=O)OCCCC)C(OC5OC(COS(=O)(=O)[O-])C(O)C(OC(=O)CCC)C5NS(=O)(=O)[O-])C(OC(=O)CCC)C4OS(=O)(=O)[O-])C(OC(=O)CCC)C3NS(=O)(=O)[O-])C(OC(=O)CCC)C2OS(=O)(=O)[O-])C(OC(=O)CCC)C1NS(=O)(=O)[O-].[Na+].[Na+].[Na+].[Na+].[Na+].[Na+].[Na+].[Na+] (configuration not stated),0.27,0.28,4,>1850,5,4,>1785,–,–,–,–
C=CCCOC(=O)/C=C(\CO)OC1OC(COS(=O)(=O)[O-])C(OC2OC(C(=O)OCCC=C)C(OC3OC(COS(=O)(=O)[O-])C(OC4OC(C(=O)OCCC=C)C(OC5OC(COS(=O)(=O)[O-])C(O)C(O)C5NS(=O)(=O)[O-])C(O)C4OS(=O)(=O)[O-])C(O)C3NS(=O)(=O)[O-])C(O)C2OS(=O)(=O)[O-])C(O)C1NS(=O)(=O)[O-].[Na+].[Na+].[Na+].[Na+].[Na+].[Na+].[Na+].[Na+] (configuration not stated),2.4,0.6,2,>208,3,90,>833,–,–,–,–
O=C([O-])/C=C(\CO)OC1OC(COS(=O)(=O)[O-])C(OC2OC(C(=O)[O-])C(OC3OC(COS(=O)(=O)[O-])C(OC4OC(C(=O)[O-])C(OC5OC(COS(=O)(=O)[O-])C(O)C(O)C5NS(=O)(=O)[O-])C(O)C4OS(=O)(=O)[O-])C(O)C3NS(=O)(=O)[O-])C(O)C2OS(=O)(=O)[O-])C(O)C1NS(=O)(=O)[O-].[Na+].[Na+].[Na+].[Na+].[Na+].[Na+].[Na+].[Na+].[Na+].[Na+].[Na+] (stereo in doubt; 3a),–,–,> 200,318,5,–,>961,77,0.52,–,> 200

# — ChEMBL document CHEMBL1126896, “Preparation and anti-HIV activity of O-acylated heparin and dermatan sulfate derivatives with low anticoagulant effect” (J Med Chem, 1993)
